Test results from the EternaBench riboswitch data.

Tested on: MS2 coat protein
Test: apparent Kd, MS2 coat protein; higher = weaker binding; RNA-MaP array; FMN 200 µM where present
How it was run: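 Each design was made on Illumina sequencing-chip clusters by stalled E. coli RNA polymerase and titrated with SNAP-549-labelled MS2 coat protein from 0.7 or 1.5 nM, doubling to 3 µM, in the absence and then the presence of constant ligand. The buffer was 100 mM Tris-HCl pH 7.5, 80 mM KCl, 4 mM MgCl2, BSA, DTT, yeast tRNA and Tween-20. The apparent Kd is the median of filtered per-cluster fits of binding curves, with green signal normalised to red-channel RNA signal and control-cluster median Fmax.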

[1] = designed as: ON switch for flavin mononucleotide, no ligand
[2] = ligand present: flavin mononucleotide, designed as: ON switch for flavin mononucleotide
[3] = designed as: OFF switch for flavin mononucleotide, no ligand
[4] = ligand present: flavin mononucleotide, designed as: OFF switch for flavin mononucleotide

In the case of “CGCUACGUUUCGUAGCAGUGUCAUCGAGAAGGCCCUGACAUGAGGAUCACCCAUGUAAAAGUUCAGGAGGAUAUCGAUGAUACA”, the “apparent Kd” value [1] is reported as 4.83 nM and the “apparent Kd” value [2] is reported as 4.95 nM.
For “CGCUAUGACAUAGGAUAUUGGUACAUGAGGAUCACCCAUGUCAACCAUGAAGCUCGAUUUGUUGACAAGAAGGAUGUGGUAGCG”, the “apparent Kd” value [1] was 6.65 nM and the “apparent Kd” value [2] was 7.63 nM.
For “CGCUCAAGAGAGAAGGAUAGAAUCAGAAGGCGUAACAUGAGGAUCACCCAUGUAAAGUAGUGUAACGAGGAUAUGAAAUGAGCG”, the “apparent Kd” value [3] was 11.8 nM and the “apparent Kd” value [4] was 13.1 nM.
With “CGCUCAAUAUAUAAGGAAAGAAUCAGAAGGCGUUACAUGAGGAUCACCCAUGUUUUGUAUAGUAACGAGGAUAUGAUAUGAGCG” the “apparent Kd” value [3] was 17.9 nM and the “apparent Kd” value [4] was 15.3 nM.
“CGCUGUCUCGCAGGAUAUGCAUUGGAUUACAAUGCAGAAGGGCGAUUACAUGAGGAUCACCCAUGUGUUGACAGUGAAGAAUAG” was tested, and the “apparent Kd” value [1] was 96.6 nM and the “apparent Kd” value [2] was 22.2 nM.
For “CGGAAUUGUACAGGAUAUGAGGGUACCUGAGCCUCAGAAGGGUAGACCGACAUGAGGAUCACCCAUGUAUGCGGAUAACGUCCG”, the “apparent Kd” value [1] was 1180 nM and the “apparent Kd” value [2] was 592 nM.
For “CGGACCCGAGGAUAUCGUAAACCCGACAUGAGGAUCACCCAUGUCAUCCUCACGGCGCCACGAGAAGGCGGUGUUA”, the “apparent Kd” value [3] was 24.2 nM and the “apparent Kd” value [4] was 75.7 nM.
For “CGGCAUCAUGUAGGAUAUGCGUGGCGAAGCUAUGCAGAAGGACAUGAGGAUCACCCAUGUCUUAGCUAGCGUACUAGCUUGCCG”, the “apparent Kd” value [3] was 6.24 nM and the “apparent Kd” value [4] was 16.6 nM.
In the case of “CGGCGACAUGAGGAUCACCCAUGUCAAGAGUGGUCAGGAUAUGGUAUGAGAUGAGUAUGGCCAGAAGGGACAUAAG”, the “apparent Kd” value [1] is reported as 29.1 nM and the “apparent Kd” value [2] is reported as 21.2 nM.
For “CGGCGCUGUCGAGAGGAUAUGCGGUGAUGGACAUGAGGAUCACCCAUGUUAGCGAUAGCAUCACGGUAGAAGGCUCUACGGCCUG”, the “apparent Kd” value [1] was 112 nM and the “apparent Kd” value [2] was 15.6 nM.
“CGGCGCUGUCGAGAGGAUAUGCGGUGAUGGACAUGAGGAUCACCCAUGUUAGCGAUAGCAUUACGGUAGAAGGCUCUACAGCUGC” was tested, and the “apparent Kd” value [1] was 34.7 nM and the “apparent Kd” value [2] was 16.3 nM.
“CGGCGCUGUUGAGAGGAUAUGCGGUGAUGGACAUGAGGAUCACCCAUGUUAGCGAUAGCAUUACGGUAGAAGGCUCUACAGCUGU” was tested, and the “apparent Kd” value [1] was 28.1 nM and the “apparent Kd” value [2] was 16.7 nM.
With “CGGCGGAAAGGAUAUGCAUUAAUAUCCAAAUGUGGGCCACGACAUGAGGAUCACCCAUGUAGAAGGUUCAGCCG” the “apparent Kd” value [3] was 15.3 nM and the “apparent Kd” value [4] was 13.9 nM.
“CGGCGGGCAGGAUAUACAUGAGGAUCACCCAUGUGUGUCCAUACGCGUGAGUCCUCGUGUAGAAGGGUUUGUUG” was tested, and the “apparent Kd” value [3] was 14.9 nM and the “apparent Kd” value [4] was 13.4 nM.
With “CGGGUGGUCCUCCGGGAUUGGACACAGGAUAUCCGCGAGAACAUGAGGAUCACCCAUGUACAUGAGGAGAAGGGUGGACGAAGA” the “apparent Kd” value [1] was 56.1 nM and the “apparent Kd” value [2] was 11.2 nM.
“CGGUACUGAGGAUAUACAUGAGGAUCACCCAUGUGUUCUAGCUAGCGUACUGGCUAUUGUAGAAGGCGGUGCUG” was tested, and the “apparent Kd” value [3] was 17.5 nM and the “apparent Kd” value [4] was 99.8 nM.
With “CGGUCGAUAUCAGGAUAUCGAUUAAUUACAUGAGGAUCACCCAUGUUGACAUGGAAUAUAACAUGCGAGAAGGGAUUACGAUCG” the “apparent Kd” value [1] was 27.6 nM and the “apparent Kd” value [2] was 10.7 nM.
“CGGUCGAUGUAAGGAUAUCGACUGGAUAACAGUCGAGAAGGUACAUGAGGAUCACCCAUGUAAACCUAUAAUAAAUAACGACCG” was tested, and the “apparent Kd” value [3] was 11.2 nM and the “apparent Kd” value [4] was 14.6 nM.
For “CGGUCUUGCAACUAUUUGUUUCACAUGAGGAUCACCCAUGUCAGAAGGAGGUGCAUAUAUUAGACCUAGGAUAUGACGUGUAAA”, the “apparent Kd” value [3] was 9.79 nM and the “apparent Kd” value [4] was 28.4 nM.
“CGGUUGCGAGGAUAUAUGACAUGUUGCGCCGGAACUCCGCCACAUGAGGAUCACCCAUGUAGAAGGCGCAACUU” was tested, and the “apparent Kd” value [3] was 14.4 nM and the “apparent Kd” value [4] was 15.3 nM.
In the case of “CGUACACAUGAGGAUCACCCAUGUCAGAGGCGGUCAGGAUAUGGGCGGCAUCCGCUAUAGCCAGAAGGGACUGAUG”, the “apparent Kd” value [1] is reported as 173 nM and the “apparent Kd” value [2] is reported as 73.6 nM.
“CGUCAUCAAGUGAGGAUAUCGUCAAAUCAAUCAGGCGAGAAGGCACAUGAGGAUCACCCAUGUCGACUCAUCAC” was tested, and the “apparent Kd” value [3] was 15.4 nM and the “apparent Kd” value [4] was 22.2 nM.
With “CGUCGAUACCAGAAGGACAUGAGGAUCACCCAUGUAGGAUAUGGGUGACCGGGAUGGCGGACACGCUGCCCGGGCACAUGCGAC” the “apparent Kd” value [1] was 10.6 nM and the “apparent Kd” value [2] was 7.79 nM.
“CGUCUGUGAGGAUAUGGUGUCGUUUACAUGAGGAUCACCCAUGUUUCAUGGGACUAGAGACUAGAAGGUACUGACG” was tested, and the “apparent Kd” value [3] was 314 nM and the “apparent Kd” value [4] was 413 nM.
“CGUGCGUAUGUGAGGAUAUGCUGGUCCUUGGAUCGGCAGAAGGCACAUGAGGAUCACCCAUGUGGUGUCGUACA” was tested, and the “apparent Kd” value [3] was 312 nM and the “apparent Kd” value [4] was 43.2 nM.
In the case of “CGUGCUAUGUAGAAGGCAGAAAAGAUUCAGAUCUGAGGAUAUACAUGAGGAUCACCCAUGUUAUGCACCAGCACGAGAGUGCAC”, the “apparent Kd” value [3] is reported as 6.69 nM and the “apparent Kd” value [4] is reported as 7.03 nM.
With “CGUGCUAUGUAGAAGGCAGAUCUGAUUCAGAUCUGAGGAUAUACAUGAGGAUCACCCAUGUUAUGCACCAGCACGAGAGUGCAU” the “apparent Kd” value [3] was 9.83 nM and the “apparent Kd” value [4] was 40.2 nM.
In the case of “CGUGUUAGAGGAGGAUAUAGCGCAAGAAGGUCGCUAGAAGGCCUUGACAUGAGGAUCACCCAUGUGAUCGGCUCUCUGGGUAAG”, the “apparent Kd” value [3] is reported as 211 nM and the “apparent Kd” value [4] is reported as 141 nM.
